From ChEMBL document CHEMBL1147266, “New dammarane triterpenes from the aerial parts of Ibicella lutea grown in Argentina” (J Nat Prod, 2003)
In brackets after ≈: the same amount, converted by molar mass.

Tests used:
Format in all cases: functional, cell-based
A549 = experiment: Cytotoxicity against human A549 cells after 3 days by crystal violet staining; conditions: A549, 72 h
Summary of the method: (§1)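 Cells kept in log-phase growth in EMEM with nonessential amino acids, 2.0 mM L-glutamine, 5% FCS, 10^-2 M NaHCO3 and penicillin/streptomycin. Trypsin-harvested cells seeded at 1×10^4/well in 24-well dishes with graded sample concentrations, drug-free growth controls included, in duplicate. Incubated 3 days at 37 °C, 5% CO2, then crystal violet stained for approximate IC50. Coulter counts of trypsinized cells gave %G dose-response curves for IC50.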

[1] = Cytotoxicity against human H116 cells after 3 days by crystal violet staining; conditions: H116, 72 h; summary of the method: as §1
PSN1 = experiment: Cytotoxicity against human PSN1 cells after 3 days by crystal violet staining; conditions: PSN1, 72 h; summary of the method: as §1
T98G = experiment: Cytotoxicity against human T98G cells after 3 days by crystal violet staining; conditions: 72 h; summary of the method: as §1
HT-29 = experiment: Cytotoxicity against human HT-29 cells after 3 days by crystal violet staining; conditions: HT-29, 72 h; summary of the method: as §1

Row | Compound | IC50 (A549) [µg/mL] | IC50 [1] [µg/mL] | IC50 (PSN1) [µg/mL] | IC50 (T98G) [µg/mL] | IC50 (HT-29) [µg/mL]
1 | CC(=O)O[C@H]1CC[C@]2(C)[C@H]3C[C@@H](OC(C)=O)[C@@H]4[C@@H]([C@]5(C)CC[C@@H](C(C)(C)O)O5)CC[C@@]4(C)[C@]3(C)CC[C@H]2C1(C)C | 5 (≈ 8.92 µM) | 5 (≈ 8.92 µM) | – | – | –
2 | CC(=O)O[C@H]1CC[C@]2(C)[C@H]3C[C@@H](O)[C@@H]4[C@@H]([C@]5(C)CC[C@@H](C(C)(C)O)O5)CC[C@@]4(C)[C@]3(C)CC[C@H]2C1(C)C | > 5 | > 5 | > 5 | > 5 | –
3 | CC(=O)O[C@H]1CC[C@]2(C)[C@H]3C[C@@H](OC(C)=O)[C@@H]4[C@@H]([C@]5(C)CC[C@@H](C(C)(C)OC(C)=O)O5)CC[C@@]4(C)[C@]3(C)CC[C@H]2C1(C)C | > 5 | > 5 | > 5 | > 5 | –
4 | CC(C)(O)[C@H]1CC[C@@](C)([C@H]2CC[C@]3(C)[C@@H]2[C@H](O)C[C@@H]2[C@@]4(C)[C@H](O)C[C@@H](O)C(C)(C)[C@@H]4CC[C@]23C)O1 | > 10 | > 10 | – | – | > 10
5 | CC(=O)O[C@@H]1C[C@@H]2[C@@]3(C)[C@H](OC(C)=O)C[C@@H](OC(C)=O)C(C)(C)[C@@H]3CC[C@@]2(C)[C@]2(C)CC[C@H]([C@]3(C)CC[C@H](C(C)(C)OC(C)=O)O3)[C@@H]12 | – | 5 (≈ 7.57 µM) | – | – | –
6 | CC(=O)O[C@@H]1C[C@@H]2[C@@]3(C)[C@H](OC(C)=O)C[C@@H](OC(C)=O)C(C)(C)[C@@H]3CC[C@@]2(C)[C@]2(C)CC[C@H]([C@]3(C)CC[C@H](C(C)(C)O)O3)[C@@H]12 (relative stereo) | > 5 | > 5 | > 5 | > 5 | –
7 | CC(=O)O[C@@H]1C[C@@H](OC(C)=O)[C@]2(C)[C@H]3C[C@@H](O)[C@@H]4[C@@H]([C@]5(C)CC[C@H](C(C)(C)O)O5)CC[C@@]4(C)[C@]3(C)CC[C@H]2C1(C)C (relative stereo) | > 10 | > 10 | – | – | > 10
8 | CC(C)(O)[C@@H]1CC[C@@](C)([C@H]2CC[C@]3(C)[C@@H]2[C@H](O)C[C@@H]2[C@@]4(C)CC[C@H](O)C(C)(C)[C@@H]4CC[C@]23C)O1 (relative stereo) | 5 (≈ 10.5 µM) | 5 (≈ 10.5 µM) | – | – | –
9 | CC(=O)O[C@@H]1C[C@@H](O)[C@]2(C)[C@H]3C[C@@H](O)[C@@H]4[C@@H]([C@]5(C)CC[C@H](C(C)(C)O)O5)CC[C@@]4(C)[C@]3(C)CC[C@H]2C1(C)C (relative stereo) | > 10 | > 10 | – | – | > 10
